Reference: ChEMBL document CHEMBL1146382, “Design and synthesis of BACE1 inhibitors containing a novel norstatine derivative (2R,3R)-3-amino-2-hydroxy-4-(phenylthio)butyric acid” (Bioorg Med Chem Lett, 2007)
Numbered stars: 1 amine (or outer) side, 2 acyl side, 3 side chain; on linkers, the order of the positions; unused ones are H or OH. Square brackets hold non-standard residues; d marks the D form. Peptide text beside a SMILES is read from it. β3hPhe(2R-OH) = O=C([C@H](O)[C@H](Cc1ccccc1)N[*:1])[*:2]; X1 = O=C([C@H](O)[C@H](CSc1ccccc1)N[*:1])[*:2]

How the values were obtained:
[1] = biological target: Beta-secretase 1 (Homo sapiens) (UniProt P56817); experiment: Inhibition of human recombinant BACE1 at 2 uM
In short: (§1)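 Recombinant human BACE1 enzymatic assay. Inhibition is expressed as the percent decrease in substrate cleaved by the enzyme.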

[2] = biological target: Beta-secretase 1 (Homo sapiens) (UniProt P56817); experiment: Inhibition of human recombinant BACE1 at 0.2 uM; in short: as §1

Beta-secretase 1 (Homo sapiens), sequence (P56817 whole entry): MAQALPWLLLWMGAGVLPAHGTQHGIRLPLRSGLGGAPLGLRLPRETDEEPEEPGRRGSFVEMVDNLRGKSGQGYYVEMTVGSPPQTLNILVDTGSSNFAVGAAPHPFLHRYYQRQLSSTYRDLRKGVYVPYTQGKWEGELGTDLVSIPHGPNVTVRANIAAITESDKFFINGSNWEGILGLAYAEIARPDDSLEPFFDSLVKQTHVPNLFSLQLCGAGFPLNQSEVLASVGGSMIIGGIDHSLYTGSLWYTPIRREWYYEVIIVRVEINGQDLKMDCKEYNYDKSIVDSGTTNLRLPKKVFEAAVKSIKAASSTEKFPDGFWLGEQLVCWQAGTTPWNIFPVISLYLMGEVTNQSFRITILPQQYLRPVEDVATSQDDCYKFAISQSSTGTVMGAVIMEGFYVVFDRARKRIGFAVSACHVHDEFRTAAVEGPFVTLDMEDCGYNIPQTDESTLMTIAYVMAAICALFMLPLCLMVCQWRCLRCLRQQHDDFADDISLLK

Row | inhibition [1] [%] | inhibition [2] [%] | Structure (SMILES)
1 | 98 | 80 | CC(C)C[C@H](NC(=O)[C@@H](NC(=O)[C@@H](N)CNC(=O)c1cc(N)cc(C(=O)O)c1)C(C)C)C(=O)N[C@@H](Cc1ccccc1)[C@@H](O)C(=O)Nc1cccc(C(=O)O)c1
2 | 82 | 34 | CC(C)C[C@H](NC(=O)[C@@H](NC(=O)[C@@H](N)CCC(=O)O)C(C)C)C(=O)N[C@@H](CSc1ccccc1)[C@@H](O)C(=O)N[C@@H](CC(=O)O)C(=O)N[C@@H](C)C(=O)N[C@@H](CCC(=O)O)C(=O)N[C@@H](Cc1ccccc1)C(=O)O (H-EVL[X1]DAEF-OH)
3 | 96 | 57 | CC(C)C[C@H](NC(=O)[C@@H](NC(=O)[C@@H](N)CCC(=O)O)C(C)C)C(=O)N[C@@H](CSc1ccccc1)[C@@H](O)C(=O)Nc1cccc(C(=O)O)c1
4 | 69 |  | CC(C)C[C@H](NC(=O)[C@@H](NC(=O)[C@@H](N)CCC(=O)O)C(C)C)C(=O)N[C@@H](CSc1ccccc1)[C@@H](O)C(=O)N[C@@H](CC(=O)O)C(=O)O (H-EVL[X1]D-OH)
5 | 99 | 86 | CC(C)C[C@H](NC(=O)[C@@H](NC(=O)[C@@H](N)CNC(=O)c1cc(N)cc(C(=O)O)c1)C(C)C)C(=O)N[C@@H](CSc1ccccc1)[C@@H](O)C(=O)Nc1cccc(C(=O)O)c1
6 |  | 32 | CC(C)C[C@H](NC(=O)[C@@H](NC(=O)[C@@H](N)CCC(=O)O)C(C)C)C(=O)N[C@@H](Cc1ccccc1)[C@@H](O)C(=O)N[C@@H](CC(=O)O)C(=O)N[C@@H](C)C(=O)N[C@@H](CCC(=O)O)C(=O)N[C@@H](Cc1ccccc1)C(=O)O (H-EVL[β3hPhe(2R-OH)]DAEF-OH)
